What was measured:
D(2) dopamine receptor [1] = biological target: T1, D(2) dopamine receptor (Rattus norvegicus, UniProt P61169); assay: In vitro displacement of [3H]spiperone from Dopamine receptor D2 binding site in rat striatum.
[2] = biological target: T2, 5-hydroxytryptamine receptor 1A (Rattus norvegicus, UniProt P19327); assay: Binding affinity was evaluated by determining in vitro displacement of [3H]8-OH-DPAT from the central 5-hydroxytryptamine 1A receptor recognition site in rat frontal cortex homogenate.; assay type: tissue-based
T2 sequence (P19327 whole entry): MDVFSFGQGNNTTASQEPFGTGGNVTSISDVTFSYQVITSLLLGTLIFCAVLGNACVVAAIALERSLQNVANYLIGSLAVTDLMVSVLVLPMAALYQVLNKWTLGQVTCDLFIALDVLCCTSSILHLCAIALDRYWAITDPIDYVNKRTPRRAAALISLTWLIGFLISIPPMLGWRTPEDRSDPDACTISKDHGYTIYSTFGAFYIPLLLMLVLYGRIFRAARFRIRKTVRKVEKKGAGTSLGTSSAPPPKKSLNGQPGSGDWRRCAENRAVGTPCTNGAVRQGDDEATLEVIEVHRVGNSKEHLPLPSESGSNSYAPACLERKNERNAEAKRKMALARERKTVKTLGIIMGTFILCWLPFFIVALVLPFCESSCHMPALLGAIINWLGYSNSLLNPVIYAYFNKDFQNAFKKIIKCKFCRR

[3] = biological target: T2, 5-hydroxytryptamine receptor 1A; assay: pKi value against rat 5-hydroxytryptamine 1A receptor.
[4] = Partition coefficient (logP); assay type: physicochemical; settings: octanol/water
Method in brief: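 Retention factor k converted via calibration with 10 reference compounds (log Pow 2.1–5.7). Values below 2.1 extrapolated; interpolated values carry 95% confidence interval ±0.4.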

D(2) dopamine receptor [5] = biological target: T1, D(2) dopamine receptor; assay: pKi value against rat Dopamine receptor D2.
[6] = biological target: T3, 5-hydroxytryptamine receptor 1A (Homo sapiens, UniProt P08908); assay: In vitro potency at human 5-hydroxytryptamine 1A receptor in inhibiting forskolin-stimulated accumulation of intracellular cAMP; assay type: functional, cell-based
T3 sequence (P08908 whole entry): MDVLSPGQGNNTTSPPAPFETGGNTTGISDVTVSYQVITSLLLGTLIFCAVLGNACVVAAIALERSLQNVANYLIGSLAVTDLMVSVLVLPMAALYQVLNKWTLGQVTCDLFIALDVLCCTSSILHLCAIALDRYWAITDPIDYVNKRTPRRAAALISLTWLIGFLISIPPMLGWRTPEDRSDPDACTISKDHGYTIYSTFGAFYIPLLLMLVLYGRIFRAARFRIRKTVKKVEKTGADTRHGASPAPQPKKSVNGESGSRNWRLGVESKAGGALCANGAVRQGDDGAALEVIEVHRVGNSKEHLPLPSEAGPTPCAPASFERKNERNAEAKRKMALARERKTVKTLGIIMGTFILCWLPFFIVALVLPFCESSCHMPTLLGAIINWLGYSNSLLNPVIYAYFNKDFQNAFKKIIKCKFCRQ
Method in brief: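 CHO cells stably expressing human 5-HT1A receptor, grown in α-DMEM + 10% fetal calf serum, seeded 3 days before assay. Labelled with [3H]adenine (2 μCi/mL) for 2 h, rinsed with PBS/10 mM IBMX, then stimulated 10 min with forskolin (10^-7 M) plus compound at various concentrations, in quadruplicate. TCA extraction; [3H]cAMP separated on Dowex/alumina columns, scintillation counting. EC50 from three independent experiments.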

T1 sequence (P61169 whole entry): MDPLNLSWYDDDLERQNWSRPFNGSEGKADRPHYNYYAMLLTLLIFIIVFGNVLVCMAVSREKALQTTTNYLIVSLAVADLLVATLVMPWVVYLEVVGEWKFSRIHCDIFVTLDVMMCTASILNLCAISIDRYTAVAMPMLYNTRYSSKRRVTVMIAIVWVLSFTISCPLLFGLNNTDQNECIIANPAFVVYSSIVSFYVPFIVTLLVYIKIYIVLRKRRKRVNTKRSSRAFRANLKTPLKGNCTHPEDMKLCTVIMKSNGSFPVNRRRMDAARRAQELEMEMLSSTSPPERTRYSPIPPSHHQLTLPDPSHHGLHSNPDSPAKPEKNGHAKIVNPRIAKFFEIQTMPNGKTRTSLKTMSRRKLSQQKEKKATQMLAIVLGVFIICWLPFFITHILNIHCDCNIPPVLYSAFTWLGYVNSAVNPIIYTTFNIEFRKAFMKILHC

SMILES | Ki (D(2) dopamine receptor [1]) [nM] | Ki [2] [nM] | Ki [3] [nM] | logP [4] | Ki (D(2) dopamine receptor [5]) [nM] | EC50 [6] [nM]
OC[C@@H]1COc2c(cccc2N2CCNCC2)O1 | > 10000 |  |  |  |  | 
O=C(NCCN1CCN(c2ccccc2)CC1)c1ccc(F)cc1 |  | 4.9 |  |  |  | 
O=C(NCCN1CCN(c2cccc3c2OCC(CO)O3)CC1)c1ccc(F)cc1 (single isomer, unassigned) [FLESINOXAN] | 140 | 1.7 |  |  |  | 
COc1ccccc1N1CCN(CCNC(=O)c2cccs2)CC1 | 17 | 1.6 | 1.58 | 2 | 15.8 | 
O=C(NCCN1CCN(c2cccc3c2OCCO3)CC1)c1ccc(F)cc1 | 14 |  |  |  |  | 0.9
COc1ccccc1N1CCN(CCNC(=O)c2ccco2)CC1 | 73 | 18 | 20 | 1.6 | 79.4 | 
COc1ccccc1N1CCN(CCNC(=N)C2CCCCC2)CC1 | 130 | 4.5 | 5.01 | 3.4 | 126 | 
COc1ccccc1N1CCN(CCNC(=O)c2ccc(F)cc2)CC1 |  | 1 | 1 | 2.5 |  | 
COc1ccccc1N1CCN(CCOCc2ccc(F)cc2)CC1 | 10 | 22 | 20 | 3.6 | 10 | 
COc1ccccc1N1CCN(CCNC(=O)C2CCCCC2)CC1 | 23 | 0.8 | 0.794 | 2.8 | 12.6 | 
COc1ccccc1N1CCN(CCNC(=S)C2CCCCC2)CC1 | 6.4 | 0.32 | 0.316 | 3.7 | 6.31 | 
COc1ccccc1N1CCN(CCNC(=O)c2ccncn2)CC1 | 250 | 15 | 15.8 | 1.5 | 251 | 
COc1ccccc1N1CCN(CCCC(O)c2ccc(F)cc2)CC1 (stereo not drawn) [ANISOPIROL] | 3.4 | 2.5 | 2.51 | 3.4 | 3.16 | 
COc1ccccc1N1CCN(CCCOc2ccc(F)cc2)CC1 | 3.3 | 3.4 | 3.16 | 4.1 | 3.16 | 
O=C(NCCN1CCN(c2cccc3ccoc23)CC1)c1ccc(F)cc1 | 5.3 |  |  |  |  | 
COc1ccccc1N1CCN(CCNC(=O)c2cccnc2)CC1 | 570 | 140 | 158 | 1.2 | 501 | 
COc1ccccc1N1CCN(CCNC(=O)c2ccccc2)CC1 | 13 | 1.3 | 1.26 | 2.2 | 12.6 | 
c1ccc(N2CCNCC2)cc1 [PHENYLPIPERAZINE] | 6800 |  |  |  |  | 
COc1ccccc1N1CCN(CCCC(=O)c2ccc(F)cc2)CC1 [FLUANISONE] | 3.1 | 1 | 1 | 3.6 | 2.51 | 
c1cc(N2CCNCC2)c2occc2c1 | 780 |  |  |  |  | 
COc1ccccc1N1CCN(CCNC(C)=O)CC1 | 1100 | 800 | 794 | 0.5 | 1000 | 
CC1CN(c2cccc3c2OCCO3)CC(C)N1CCNC(=O)c1ccc(F)cc1 (stereo not drawn) |  |  |  |  |  | 0.78
COc1ccccc1N1CCN(CCNC(=O)c2ccc[nH]2)CC1 | 64 | 16 | 15.8 | 1.6 | 63.1 | 
COc1ccccc1N1CCN(CC/C=C/c2ccc(F)cc2)CC1 | 4.1 | 1.8 | 2 | 4.7 | 3.98 | 
COc1ccccc1N1CCN(CCCCc2ccc(F)cc2)CC1 | 3.3 | 1.1 | 1 | 4.8 | 3.16 | 

Reference: ChEMBL document CHEMBL1130285, “5-HT1A-versus D2-receptor selectivity of flesinoxan and analogous N4-substituted N1-arylpiperazines” (J Med Chem, 1997)
